B1: NELF-E aptamer (parent)
chain: CCCAACGACUGCCGAGCGAGAUUACGCUUGAGCGCCCCACUGAGGAUGCCCACGGGCGAUUGGGGCACGG

Variants of: B1
Test: HiTS-RAP
Details: with NELF-E (Drosophila)
How it was run: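 Kd came from weighted Hill fits to the first binding curve, with intensities normalised to sequencing intensity and averaged per sequence, keeping only fits whose variance was below 1,000,000. That curve was imaged on an Illumina GAIIx flowcell, where sequenced aptamer DNA templates with a T7 promoter and ter site had been transcribed in situ by T7 RNA polymerase and halted by GST-Tus (30 minutes, 37°C). Before each image, clusters equilibrated for 30 minutes at room temperature with NELF-E-mOrange at 0.064 to 1000 nM in HEPES binding buffer.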

Variant	Kd [nM]
A5G C53U	4.59
A5G G26A	5.29
A5G G26U	7.39
A5G G65U	6.76
C6A C17G	7.95
A4U G30A	3.77
C6A U23G	7.03
A4U G26U	4.31
A4U G26A	4.14
A5G C66U	6.42
A5G G34A	5.89
A5G C27U	5.87
A4U G7U	6.61
A5C U22G	6.87
A5U G54A	13.9
A5G C33U	6.71
C6A U22G	7.16
A5U G63A	9.5
A5U G63U	15.8
A5G A8G	6.06
A5G A8U	6.29
A5G A8C	9.31
A5U G34A	5.54
A4U A21U	6.22

Variant	Kd [nM]
A5U U41A	80.9
A5U U41G	6.01
A5G C37U	10.4
C6G A67G	6.07
C6G A67U	6.45
A5U A67G	6.53
A5U A67U	7.25
C6G A8G	5.5
C6G A8C	6.37
C6G A8U	5.7
A5U G18A	5.46
A4U A31G	6.99
A4U A31U	7.69
A5U A19U	6
A5U A19G	7.47
A5U C38U	10.6
A4U U10C	6.91
A4U U10A	4.41
A4U U10G	5.45
A5G C6U	5.92
A5G C6A	6.25
A5G C6G	5.46
A4U C17U	5.01
A4U C17G	5.58

Variant	Kd [nM]
C6G A52G	4.45
C6G A52U	16.1
A5C U29G	7.04
C6G C38A	45.1
C6G C38U	10.4
C6A U29G	6.91
A5U U47G	7.11
A5U U47A	10.5
A4U G16U	6.93
A5U G16A	8.1
A5U G16U	6.86
A5G C17G	5.22
A5G C17U	6.29
A4U G64A	10.1
A4U G55A	8.55
A5G U29A	6.04
A5G U29C	6.65
A5G U29G	6.19
A5G C50G	6.45
A5G C50U	21.6
A5U C13U	7.12
A5U C13G	5.56
A5G G63A	14.1
A5G G63U	12.1

Variant	Kd [nM]
C6G A43U	87.2
C6G A43G	34.4
C6G C12A	6.77
C6G C12G	5.68
C6G C12U	5.53
A4U C6G	5.99
A4U C6U	6.4
A5G G11U	6.9
A5G G11A	6.61
A5U C17U	6.66
A5U C17G	6.36
A5U C57U	6.5
A4U A43G	40
A5G G42A	27.1
A5C C6A	7.97
A5C C6G	5.97
C6A C13G	5.49
A5G A39U	34.5
A5G A39C	22.3
A5G A39G	13.2
A5U A52G	7.25
A5U A52U	18.4
A4U C66U	5.14
A5U U10C	4.96

Variant	Kd [nM]
A5U U10G	5.49
A5U U10A	7.7
A5U C25G	6.13
A5G U22C	5.45
A5G U22G	5.89
A4U A59G	70.4
A4U G20U	6.62
A4U G56A	10.8
C6G A21G	5.74
C6G A21U	5.06
A5U A24U	6.21
A5U A24G	6.39
C6A C12G	6.54
A5U G55U	8.79
A5U G55A	7.03
A4U U23G	6.29
A5U G20U	7.83
A5U G20A	6.68
C6A A24G	7.36
A5C G16U	8.04
A5G U41G	6.23
A5G U41C	84.9
A5G U41A	25
A4U G34A	6.2

Variant	Kd [nM]
A4U C37U	9.84
A4U C37A	13
A4U G18A	4.13
A5U C66U	4.52
A4U C13A	4.82
A4U C13U	5.19
A4U C13G	5.84
A5U G32A	4.34
A5G G45U	7.32
A5G G45A	21.9
A5U A39G	8.51
A5U A39U	29.7
A4U U47G	6.26
A4U U47A	12.5
A5G G55U	7.72
A5G G55A	11.2
C6G A15G	5.46
C6G A15U	6.24
A5G C12G	6.02
A5G C12U	6.51
A5G C12A	5.04
A5U U61A	41.2
A5U U61C	85.8
A4U G32A	5.67

Variant	Kd [nM]
A5C G14U	6.73
C6A G11U	6.57
C6G C25U	5.65
C6G C25G	5.65
A5G C9G	5.97
A5G C9U	6.36
A5G A31G	7.69
A5G A31U	5.74
A5G G14A	6.54
A5G G14U	6.38
A4U C12G	5.79
A4U C12U	5.44
A4U A46G	58.7
A5G A52U	17
A5G A52G	4.26
A4U G65A	5.54
A4U G65U	6.16
A5G C25G	6.52
A5G C51U	7.39
C6G A24U	8.62
C6G A24G	5.79
A5U C53U	4.46
A5G U10C	4.79

Source: the RNAGym collection of RNA variant scans (doi:10.1038/nmeth.2970)
